How the values were obtained:
[1] = molecular target: Human immunodeficiency virus type 1 integrase (Human immunodeficiency virus 1, UniProt Q7ZJM1); experiment: Allosteric inhibition of [3H]-2-tert-butoxy-2-[2-methyl-4-(p-tolyl)-3-quinolyl]acetic acid binding to HIV1 integrase measured after 1 hr under dark condition by microbeta plate reader method
Procedure, shortened: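 Scintillation proximity displacement of tritiated LEDGF-site inhibitor from purified HIV-1 integrase (13 μM) premixed 1 h with PVT SPA beads (2 mg/mL); […]. Buffer 26 mM MOPS pH 7.0, 11 mM DTT, 100 mM NaCl, 20 mM MgCl2, 0.05% NP-40, 5% PEG-8000. Compounds 100 μM to 0.0512 nM, ten 5-fold dilutions. 1 h rocking, RT, dark; read after overnight; Ki derived.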

[2] = tested on: Human immunodeficiency virus 1; experiment: Antiviral activity against HIV1 NL4-3 infected in human MT2 cells measured after 3 to 4 days by luciferase reporter gene assay; format: functional, organism-based
[3] = Stability of the compound in rat liver microsomes assessed as parent compound remaining at 0.5 uM measured after 10 mins in presence of NADPH by LC-MS/MS analysis; format: ADME, Microsome; settings: read-out: Stability
Procedure, shortened: (§1)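 CYP-mediated turnover: 0.5 μM compound with human or rat liver microsomes (1 mg/mL) in 100 mM sodium phosphate pH 7.4, 6.6 mM MgCl2, 37 °C; started with NADPH, DMSO 0.014%. Samples quenched at 0 and 10 min; parent remaining by LC-MS/MS; duplicate.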

[4] = Permeability of the compound in pH 7.4 buffer at 100 uM measured after 4 hrs by sandwich-PAMPA; format: ADME; settings: read-out: permeability
Procedure, shortened: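 Parallel artificial membrane permeability: compound at 100 μM in donor buffer pH 7.4, permeating to acceptor through artificial membrane over 4 h; donor, acceptor and t0 solutions read by UV plate reader; triplicate.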

[5] = Stability of the compound in human liver microsomes assessed as parent compound remaining at 0.5 uM measured after 10 mins in presence of NADPH by LC-MS/MS analysis; format: ADME, Microsome; settings: read-out: Stability; procedure, shortened: as §1
[6] = tested on: Human immunodeficiency virus 1; experiment: Antiviral activity against HIV1 NL4-3 harboring G140S/Q148H mutant infected in human MT2 cells measured after 3 to 4 days by luciferase reporter gene assay; format: functional, organism-based; settings: Human immunodeficiency virus 1, NL4-3, MT2
Procedure, shortened: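 MT-2 cells (RPMI 1640, 10% heat-inactivated FBS, 10 mM HEPES pH 7.55, 2 mM L-glutamine, penicillin/streptomycin) infected with titered NL4-3 Renilla luciferase reporter virus (luciferase replacing nef) carrying integrase G140S/Q148H, with serial compound dilutions from 10 mM DMSO stock, final DMSO 1%; luciferase read after 3–4 days; EC50 from median effect equation; n ≥ 2, some n = 1.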

[7] = Cytotoxicity against human MT2 cells measured after 4 days by XTT assay; format: cell-based
Procedure, shortened: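 MT-2 cell viability measured by XTT after 4 days of compound exposure, run in parallel with the antiviral assay; CC50 from n ≥ 2 determinations.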

[8] = Therapeutic index, ratio of CC50 for human MT2 cells to EC50 for HIV1 NL4-3 infected in human MT2 cells; format: toxicity, cell-based; settings: read-out: Ratio CC50/EC50
[9] = tested on: Human immunodeficiency virus 1; experiment: Antiviral activity against HIV1 NL4-3 infected in human MT2 cells measured after 3 to 4 days in presence of human serum albumin by luciferase reporter gene assay; format: functional, organism-based; settings: Human immunodeficiency virus 1, NL4-3, MT2
[10] = tested on: Human immunodeficiency virus 1; experiment: Selectivity ratio of EC50 for HIV1 NL4-3 infected in human MT2 cells in presence of human serum albumin to EC50 for HIV1 NL4-3 infected in human MT2 cells in absence of human serum albumin; format: functional
[11] = Human immunodeficiency virus 1, NL4-3, MT2

Sequence of Human immunodeficiency virus type 1 integrase (Q7ZJM1 whole entry): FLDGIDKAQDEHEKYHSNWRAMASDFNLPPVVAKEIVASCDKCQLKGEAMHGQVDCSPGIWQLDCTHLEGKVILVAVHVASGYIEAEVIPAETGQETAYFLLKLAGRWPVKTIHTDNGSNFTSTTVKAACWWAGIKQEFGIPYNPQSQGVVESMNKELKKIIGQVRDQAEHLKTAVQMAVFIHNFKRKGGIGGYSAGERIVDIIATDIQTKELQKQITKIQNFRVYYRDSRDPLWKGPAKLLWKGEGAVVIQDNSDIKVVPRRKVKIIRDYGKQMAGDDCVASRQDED

Row | SMILES | Ki [1] [µM] | EC50 [2, 11] [µM] | remaining at 10 min, 0.5 µM [3] [%] | Papp at 4 h, 100 µM [4] [×10⁻⁶ cm/s] | remaining at 10 min, 0.5 µM [5] [%] | also measured
1 | Cc1nc2cc(-c3ccccc3)nn2c(-c2cc(F)c3c(c2C)CCCO3)c1[C@@H](OC(C)(C)C)C(=O)O | > 53 | 13 | – | – | – | –
2 | COc1ccccc1-c1c(C(OC(C)(C)C)C(=O)O)c(C)nc2cc(-c3ccccc3)nn12 (configuration not stated) | > 40 | > 40 | – | – | – | –
3 | Cc1nc2cc(-c3cccc(-c4ccccc4)c3)nn2c(N2CCC(C)(C)CC2)c1C(OC(C)(C)C)C(=O)O (configuration not stated) | – | 0.13 | – | – | – | –
4 | Cc1nc2cc(-c3cccc(Oc4ccccc4)c3)nn2c(-c2cc(F)c3c(c2C)CCCO3)c1C(OC(C)(C)C)C(=O)O (configuration not stated) | – | 0.06 | 97 | 47.2 | 100 | –
5 | Cc1nc2cc(-c3ccccc3)nn2c(-c2ccccc2)c1C(OC(C)(C)C)C(=O)O (configuration not stated) | 3.7 | > 40 | – | – | – | –
6 | Cc1nc2cc(-c3ccccc3)nn2c(-c2cc(F)c3c(c2C)CCCO3)c1[C@H](OC(C)(C)C)C(=O)O | 0.09 | 0.11 | – | – | – | EC50 [6]: 0.09 µM
7 | Cc1ccc(-c2cc3nc(C)c(C(OC(C)(C)C)C(=O)O)c(-c4cc(F)c5c(c4C)CCCO5)n3n2)cc1 (configuration not stated) | – | 0.1 | 94 | 49.2 | 95 | –
8 | Cc1nc2cc(-c3cccc(OCc4ccccc4)c3)nn2c(N2CCC(C)(C)CC2)c1C(OC(C)(C)C)C(=O)O (configuration not stated) | – | 0.06 | 100 | 37.5 | 100 | –
9 | Cc1nc2cc(-c3ccccc3)nn2c(N2CCC(C)(C)CC2)c1C(OC(C)(C)C)C(=O)O (configuration not stated) | 0.06 | 0.55 | – | 70.3 | 100 | –
10 | Cc1ccc(-c2c(C(OC(C)(C)C)C(=O)O)c(C)nc3cc(-c4ccccc4)nn23)cc1 (configuration not stated) | 0.68 to 0.7 | 0.62 | – | – | – | CC50 at 96 h [7]: 77 µM
11 | Cc1nc2cc(-c3cccc(-c4ccncc4)c3)nn2c(-c2cc(F)c3c(c2C)CCCO3)c1[C@H](OC(C)(C)C)C(=O)O | – | 0.003 | 94 | 48.8 | 46 | CC50 at 96 h [7]: 13.2 µM; selectivity ratio [8]: 4410; EC50 [9]: 0.07 µM; Ratio EC50 [10]: 23
12 | COc1ccc(-c2cccc(-c3cc4nc(C)c([C@H](OC(C)(C)C)C(=O)O)c(-c5cc(F)c6c(c5C)CCCO6)n4n3)c2)cn1 | – | 0.005 | 100 | 51.4 | 73 | CC50 at 96 h [7]: > 23 µM; selectivity ratio [8]: > 4600; EC50 [9]: 0.023 µM; Ratio EC50 [10]: 5
13 | Cc1ccc(-c2c(C(OC(C)(C)C)C(=O)O)c(C)nc3ccnn23)cc1 (configuration not stated) | 2 | 4.5 | – | – | – | –
14 | Cc1nc2cc(-c3cccc(-c4ccccc4)c3)nn2c(-c2cc(F)c3c(c2C)CCCO3)c1[C@H](OC(C)(C)C)C(=O)O | – | 0.006 | 96 | 73.3 | 78 | CC50 at 96 h [7]: 6.59 µM; selectivity ratio [8]: 1100; EC50 [9]: 0.11 µM; Ratio EC50 [10]: 18
15 | Cc1cccc(-c2c(C(OC(C)(C)C)C(=O)O)c(C)nc3cc(-c4ccccc4)nn23)c1 (configuration not stated) | 4.4 | > 40 | – | – | – | –
16 | Cc1nc2cc(-c3ccccc3)nn2c(-c2ccc3c(c2)CCCO3)c1C(OC(C)(C)C)C(=O)O (configuration not stated) | 0.04 | 0.49 | – | – | – | –

Row | SMILES | Ki [1] [µM] | EC50 [2, 11] [µM] | remaining at 10 min, 0.5 µM [3] [%] | Papp at 4 h, 100 µM [4] [×10⁻⁶ cm/s] | remaining at 10 min, 0.5 µM [5] [%] | also measured
17 | Cc1nc2cc(-c3cccc(OCc4ccccc4)c3)nn2c(-c2cc(F)c3c(c2C)CCCO3)c1C(OC(C)(C)C)C(=O)O (configuration not stated) | – | 0.02 | 83 | 57 | 72 | –
18 | Cc1ccc(-c2c(C(O)C(=O)O)c(C)nc3cc(-c4ccccc4)nn23)cc1 (configuration not stated) | – | > 40 | – | – | – | –
19 | Cc1nc2cc(-c3ccccc3)nn2c(N2CCCCCC2)c1C(OC(C)(C)C)C(=O)O (configuration not stated) | 0.43 | 2.3 | – | – | – | –
20 | Cc1ccccc1-c1c(C(OC(C)(C)C)C(=O)O)c(C)nc2cc(-c3ccccc3)nn12 (configuration not stated) | 3.4 | 21 | – | – | – | –
21 | Cc1nc2cc(-c3ccc(OCc4ccccc4)cc3)nn2c(-c2cc(F)c3c(c2C)CCCO3)c1C(OC(C)(C)C)C(=O)O (configuration not stated) | – | 0.06 | 79 | 31.3 | 84 | –
22 | Cc1ccc(Nc2c(C(OC(C)(C)C)C(=O)O)c(C)nc3cc(-c4ccccc4)nn23)cc1 (configuration not stated) | > 40 | > 40 | – | – | – | –
23 | CC(C)(C)OC(C(=O)O)c1ccccc1-c1ccccc1 (configuration not stated) | 67 | 16 | – | – | – | CC50 at 96 h [7]: 127 µM
24 | COc1ccc(-c2c(C(OC(C)(C)C)C(=O)O)c(C)nc3cc(-c4ccccc4)nn23)cc1 (configuration not stated) | 0.31 | 1.7 | – | – | – | –
25 | COc1cccc(-c2c(C(OC(C)(C)C)C(=O)O)c(C)nc3cc(-c4ccccc4)nn23)c1 (configuration not stated) | 15.3 | > 40 | – | – | – | –
26 | Cc1nc2cc(-c3ccccc3)nn2c(C)c1C(OC(C)(C)C)C(=O)O (configuration not stated) | > 40 | > 40 | – | – | – | –
27 | Cc1ccc(-c2c(C(OC(C)(C)C)C(N)=O)c(C)nc3cc(-c4ccccc4)nn23)cc1 (configuration not stated) | – | 18 | – | – | – | –
28 | Cc1nc2cc(-c3cccc(-c4ccccc4)c3)nn2c(-c2cc(F)c3c(c2C)CCCO3)c1C(OC(C)(C)C)C(=O)O (racemic) | – | 0.015 | 100 | 65.2 | 86 | EC50 [6]: 0.01 µM
29 | Cc1nc2cc(-c3ccccc3)nn2c(-c2cc(F)c3c(c2C)CCCO3)c1C(OC(C)(C)C)C(=O)O (racemic) | 0.17 | – | 97 | 21.8 | 93 | EC50 [6]: 0.119 µM; EC50 [2]: 0.21 µM
30 | Cc1nc2cc(-c3ccccc3)nn2c(-c2cc(F)c3c(c2C)CCCO3)c1C(OC(C)(C)C)C(=O)O (stereo in doubt; 15) | 3.4 | – | – | – | – | EC50 [2]: > 40 µM
31 | Cc1nc2ccccc2c(-c2ccc3c4c(ccnc24)CCO3)c1[C@H](OC(C)(C)C)C(=O)O [BI-224436] | – | 0.05 | – | – | – | CC50 at 96 h [7]: 3340 µM; selectivity ratio [8]: 66800
32 | Cc1nnc(C(=O)NC(C)(C)c2nc(C(=O)NCc3ccc(F)cc3)c(O)c(=O)n2C)o1 [RALTEGRAVIR] | – | 0.002 | – | – | – | EC50 [6]: 2.42 µM

— ChEMBL document CHEMBL4402570, “Discovery and Optimization of Novel Pyrazolopyrimidines as Potent and Orally Bioavailable Allosteric HIV-1 Integrase Inhibitors” (J Med Chem, 2020)
